Compound activity from PubChem.
An excerpt weighted towards active compounds, which were near 4.5% of everything screened.
OX1R antag-1: antagonists of human orexin 1 receptor; inhibition, % at 5 µM; O43613; 0.43% of 330,000 active; CHO/OX1R cells, Fluo-8 calcium fluorescence, orexin A;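 active = inhibition above its plate's threshold, mean inhibition of all tested compounds on the plate plus 3 SD, cut at about 37% in these data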
CHO parental Ca: counter-screen for OX1R antagonists: effect in parental CHO cells | 0.63% of 330,000 active | inhibition, % at 5.6 µM | parental CHO-K1, ATP-induced calcium, Fluo-8 fluorescence;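 active = inhibition above that plate's mean sample inhibition plus 3 SD, cut at about 26% in these data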
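Material: parental CHO cells / Compound: single nominal dose of 5.6 µM per compound / Signal: Fluo-8 fluorescence / Replicates: singlicate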
TAAR1 antagonist: human TAAR1 antagonism; Q96RJ0; CHO RD-HGA16 TAAR1, Fluo-8 calcium fluorescence, antagonist; inhibition, % at 3 µM; 1.5% of 360,000 active; AID 624466;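 active = inhibition above a per-plate cutoff, the mean inhibition of test compounds on that plate plus 3 SD, cut at about 49% in these data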
Target sequence (Q96RJ0 whole entry, looked up): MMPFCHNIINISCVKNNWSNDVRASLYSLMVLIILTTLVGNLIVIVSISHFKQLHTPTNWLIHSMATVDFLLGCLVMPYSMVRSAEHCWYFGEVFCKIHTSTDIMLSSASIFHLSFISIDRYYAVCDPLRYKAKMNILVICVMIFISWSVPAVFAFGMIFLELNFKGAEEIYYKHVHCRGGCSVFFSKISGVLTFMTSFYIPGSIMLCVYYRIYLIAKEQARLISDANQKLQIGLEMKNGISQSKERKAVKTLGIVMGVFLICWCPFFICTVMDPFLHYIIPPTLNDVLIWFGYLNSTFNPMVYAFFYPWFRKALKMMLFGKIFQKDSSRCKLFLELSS
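Assay system: CHO-derived RD-HGA16 cells stably expressing human TAAR1 plus Gα16. Timing: 140 s kinetic read after compound, 140 s after agonist. Technique: kinetic Fluo-8 calcium fluorescence measurement. Measure: % inhibition of agonist calcium response.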
GPR7 antag: blocks human GPR7 receptor signaling; P48145; GPR7-expressing cells, fluorescence antagonist assay; inhibition, % at 4.4 µM; 1.1% of 290,000 active; in the data active = inhibition above about 16%, passing the limit was not always enough;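 note: cells stimulated with the agonist NPW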
Target sequence (P48145 whole entry, looked up): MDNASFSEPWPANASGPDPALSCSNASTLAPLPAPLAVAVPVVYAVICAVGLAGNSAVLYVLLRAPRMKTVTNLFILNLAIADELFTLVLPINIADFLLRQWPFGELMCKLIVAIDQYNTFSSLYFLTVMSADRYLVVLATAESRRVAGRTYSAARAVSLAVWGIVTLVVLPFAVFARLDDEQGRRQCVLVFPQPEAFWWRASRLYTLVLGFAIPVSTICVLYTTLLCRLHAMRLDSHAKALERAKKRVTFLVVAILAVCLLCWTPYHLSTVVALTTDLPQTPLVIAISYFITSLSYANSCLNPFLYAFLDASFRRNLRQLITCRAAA
TAAR1 ag: human TAAR1 agonism. 0.99% of 360,000 active. Q96RJ0. CHO RD-HGA16 TAAR1, Fluo-8 calcium fluorescence; vehicle wells 0%, saturating PEA agonist 100%. activation, % at 3 µM. AID 624467;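 active = activation above the mean activation of all test compounds in the run plus 3 SD, cut at about 38% in these data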
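Repeats: no replicates (n 1) | Material: CHO-derived RD-HGA16 cells with stable Gα16 and human TAAR1 | Technique: Kinetic Fluo-8 calcium fluorescence | Schedule: 17-24 h seeding, 75 min 37 °C dye, 30 min RT | Evaluation: % activation from peak over basal fluorescence ratio, DMSO-to-PEA scaled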
OX1R antag-2: blocks the human orexin 1 receptor | O43613 | inhibition, % at 6.6 µM | OX1R-expressing cells, FRET antagonist read-out | 1.8% of 330,000 active; in the data active = inhibition mostly above about 38%, no sharp cut-off; inactive = mostly below about 40%
Hits are given with their value; - = inactive; . = no result shown.

SMILES | OX1R antag-1 | CHO parental Ca | TAAR1 antagonist | GPR7 antag | TAAR1 ag | OX1R antag-2
O=C(Nc1ccc2nc(-c3cccs3)[nH]c2c1)c1ccco1 | - | - | - | - | - | -
COC(=O)C1CCN(C2CN(Cc3ccccc3)S(=O)(=O)C2)CC1 (centres undefined) | . | . | - | . | - | .
CCc1nnc(NC(=O)c2cc3ccccc3oc2=O)s1 | - | - | - | - | - | 76.6
COC(=O)Cn1cnc2c(NC(=O)c3ccccc3)ncnc21 | . | . | - | . | - | .
O=C(NCC1CCCCC1)c1cccc([N+](=O)[O-])c1 | - | - | - | - | - | -
COc1ccccc1N(CC(O)Cn1c(C)nc2ccccc21)S(=O)(=O)c1ccccc1 (centres undefined) | - | - | - | - | - | 63.0
CC(Sc1nc2ccccc2c(=O)n1CCCN1CCOCC1)C(=O)N1CCc2ccccc21 (centres undefined) | . | . | - | . | - | .
COc1ccc(CN2C[C@@]3(O)CC[C@@H](O)[C@@H](OC)[C@@H]3[C@@](C)(O)[C@@H]2CC=C(C)C)cc1 | . | . | - | . | - | .
CCOC(=O)c1ccc(N2CCN(C(=O)c3ccccc3)CC2)c(NC(=O)c2ccco2)c1 | - | - | - | - | - | -
O=C(O)c1ccc(NC(=O)c2cn(-c3ccccc3)nc2-c2ccc(F)cc2)cc1 | - | - | 59.5 | - | - | -
O=C(Nc1ccc(N2CCOCC2)cc1)C1(c2ccc(Cl)cc2)CCC1 | - | - | - | - | 43.5 | -
Cc1ccc([C@H]2N[C@]3(CCCN(Cc4ccc(F)cc4)C3=O)[C@H]3C(=O)N(C)C(=O)[C@@H]23)cc1 | . | . | - | . | - | .
COc1ccccc1-c1cc(NC=O)c2ncc(-c3cccc(C(C)=O)c3)n2c1 | . | . | 50 | . | - | .
CCOc1ccc(CN2CCN(CC(O)Cn3c4ccccc4c4ccccc43)CC2)cc1 (centres undefined) | - | - | - | - | - | -
Cc1cc(C(=O)NC2CC(C)(C)Cc3c2cnn3-c2ccccc2C)c(C)o1 (centres undefined) | - | - | - | - | - | 71
Cc1n[nH]c(=S)n1/N=C/c1ccc(-c2ccccc2[N+](=O)[O-])o1 | - | - | - | - | - | 68.1
COc1cc(C(=O)OCC(=O)Nc2nnc(-c3ccccc3)o2)cc(OC)c1OC | - | - | - | . | - | -
Cc1csc(=O)n1CC(=O)OCC(=O)Nc1ccc(F)c(F)c1F | . | . | - | . | - | .
CCc1ccccc1Oc1nc(NCCOC)nc2cc(-c3ccccc3)sc12 | . | . | - | . | - | .
Cc1ccc(-c2[nH]nc(N)c2N=Nc2ccccc2C)cc1 | - | 56 | - | - | - | -
COCC(=O)Nc1cc(C(=O)NCCc2ccccc2)ccc1Cl | - | - | - | - | - | -
Clc1ccc(CN2CCN(c3ncc(Cc4ccccc4)cn3)CC2)c(Cl)c1 | . | . | - | . | - | .
Cc1ccccc1Nc1nc(N)[nH]c(=O)c1N=O | . | . | - | . | - | .
CC(OC(=O)c1ccc([N+](=O)[O-])s1)C(=O)NC1CCCCC1C (centres undefined) | - | - | - | . | - | 38.0
O=C(NCCc1ccc(Cl)cc1)c1ccc(CS(=O)Cc2ccc(Cl)cc2)o1 (centres undefined) | - | - | - | - | - | -
SMILES | OX1R antag-1 | CHO parental Ca | TAAR1 antagonist | GPR7 antag | TAAR1 ag | OX1R antag-2
O=C(O)c1ccc(NC(=O)c2cn(-c3ccccc3)nc2-c2cccc(Cl)c2)cc1 | - | - | 52.5 | - | - | -
O=C(O)c1ccc(OCC(O)Cn2c3ccccc3c3ccccc32)cc1 (centres undefined) | - | 38 | - | - | - | -
CCOC(=O)[C@]12CCCC=C1N(Cc1ccc3c(c1)OCO3)C(=O)[C@H](CC(=O)N1CCCCC1)C2 | . | . | - | . | - | .
O=C(/C=C/c1cccs1)c1ccc(N2CCOCC2)cc1 | - | - | - | - | - | 65
Cc1nc(NC(=O)c2ccccc2)sc1-c1csc(NCc2ccco2)n1 | - | - | . | - | . | 52.9
CC(=O)Nc1cccc(C(=O)/C=C/c2ccc(Br)cc2)c1 | - | - | - | 20.4 | - | -
CC(=O)Nc1cccc(NC(=O)Cc2cccs2)c1 | - | - | - | - | - | -
O=S(=O)(/N=S1\CC=CCN1S(=O)(=O)c1ccccc1)c1ccccc1 (centres undefined) | . | . | - | . | 67 | .
O=C(NCC(c1cccs1)N1CCOCC1)c1ccccc1NS(=O)(=O)c1ccc(Cl)c([N+](=O)[O-])c1 (centres undefined) | - | - | - | - | - | 45
Cc1ccc(S(=O)(=O)N2CCOCC2)cc1C(=O)OCC(=O)c1c(N)n(C)c(=O)n(C)c1=O | - | - | - | . | - | -
C#CCOCCOCCOCCNc1nc(N2CCN(C(=O)CCCCCCCCCCNC(=O)[C@H]([C@@H](C)CC)n3cc(CCCCCN)nn3)CC2)nc(N2CCN(C(=O)CCCCCCCCCCNC(=O)[C@@H]([C@H](C)CC)n3cc(CCCCCN)nn3)CC2)n1 | - | 78.6 | . | . | . | -
O=C(Nc1cc(S(=O)(=O)N2CCOCC2)ccc1Cl)c1ccncc1 | - | - | - | . | - | -
COc1cc(/C=C2/C(=N)N3C=CSC3=NC2=O)ccc1OCCCOc1c(C)cccc1C | - | - | - | - | - | -
CC(C)Cc1ccc(C(C)/C=C2/CCC(CN3CCCCC3)C2=O)cc1 (centres undefined) | . | . | - | . | - | .
CC(=O)Nc1ccc(NC(=O)C2CCC(CNS(=O)(=O)c3cccc4nsnc34)CC2)cc1 (centres undefined) | - | - | - | - | - | -
COc1ccc(CCNc2ncnc3c2oc2ccccc23)cc1OC | 60 | 79 | 61 | 37 | - | 78
COc1ccc2c(c1)C(=NN)c1cc(OC)ccc1-2 | - | - | - | - | - | 55
COC(=O)C1=C(C)N(Cc2cccc(C(F)(F)F)c2)C(=NCc2cc(OC)c(OC)c(OC)c2)NC1CCc1ccccc1 (centres undefined) | . | . | - | . | - | .
CCOC(=O)C(NC(=O)CC)(Nc1ccccc1)C(F)(F)F (centres undefined) | - | - | - | - | - | -
CCOc1cccc2c1OC1(C)CC2NC(=O)N1c1cccc(Cl)c1 (centres undefined) | - | - | - | - | - | 43.7
COc1ccccc1N1CCN(CC(=O)Nc2ccccc2C(=O)NC(C)c2ccccc2)CC1 (centres undefined) | - | - | 59 | . | - | -
CSc1nsc(N/N=C/c2ccccc2)c1C#N | - | - | - | - | - | -
Cc1ccc(S(=O)(=O)Cc2c(C)noc2C)cc1 | - | - | - | - | - | -
CC1CCCN(CCOc2ccc(Br)cc2)C1 (centres undefined) | - | - | - | - | - | -
CN(C(=O)CSc1nnnn1-c1ccccc1)C1CCS(=O)(=O)C1 (centres undefined) | - | - | - | 19.0 | - | -
SMILES | OX1R antag-1 | CHO parental Ca | TAAR1 antagonist | GPR7 antag | TAAR1 ag | OX1R antag-2
COc1ccc(S(=O)(=O)N(CC(=O)O)c2ccccn2)cc1 | - | - | - | - | - | -
Cc1csc(=O)n1CCC(=O)OCc1nnc(-c2ccccc2)o1 | - | - | - | . | - | -
CCOc1ccc(S(=O)(=O)NCCC(=O)NCC(c2ccco2)N2CCCCC2)cc1 (centres undefined) | - | - | - | . | - | -
CCCc1nnn(S(=O)(=O)c2ccc([N+](=O)[O-])cc2)c1CCC | . | . | - | . | - | .
Cc1cc(C)c2c(N)c(C(=O)Nc3ncc(C)s3)sc2n1 | - | - | - | - | - | 51
c1ccc(COc2cccc(-c3cc4nc(NCCCn5ccnc5)ccn4n3)c2)cc1 | . | . | - | . | - | .
